Results gathered from unrelated publications.
Each line is one published result; the experiments were not run side by side.
Target: Mitogen-activated protein kinase kinase kinase kinase 3 (MAP4K3, Homo sapiens, UniProt Q8IVH8)
One construct used (Q8IVH8 1-894): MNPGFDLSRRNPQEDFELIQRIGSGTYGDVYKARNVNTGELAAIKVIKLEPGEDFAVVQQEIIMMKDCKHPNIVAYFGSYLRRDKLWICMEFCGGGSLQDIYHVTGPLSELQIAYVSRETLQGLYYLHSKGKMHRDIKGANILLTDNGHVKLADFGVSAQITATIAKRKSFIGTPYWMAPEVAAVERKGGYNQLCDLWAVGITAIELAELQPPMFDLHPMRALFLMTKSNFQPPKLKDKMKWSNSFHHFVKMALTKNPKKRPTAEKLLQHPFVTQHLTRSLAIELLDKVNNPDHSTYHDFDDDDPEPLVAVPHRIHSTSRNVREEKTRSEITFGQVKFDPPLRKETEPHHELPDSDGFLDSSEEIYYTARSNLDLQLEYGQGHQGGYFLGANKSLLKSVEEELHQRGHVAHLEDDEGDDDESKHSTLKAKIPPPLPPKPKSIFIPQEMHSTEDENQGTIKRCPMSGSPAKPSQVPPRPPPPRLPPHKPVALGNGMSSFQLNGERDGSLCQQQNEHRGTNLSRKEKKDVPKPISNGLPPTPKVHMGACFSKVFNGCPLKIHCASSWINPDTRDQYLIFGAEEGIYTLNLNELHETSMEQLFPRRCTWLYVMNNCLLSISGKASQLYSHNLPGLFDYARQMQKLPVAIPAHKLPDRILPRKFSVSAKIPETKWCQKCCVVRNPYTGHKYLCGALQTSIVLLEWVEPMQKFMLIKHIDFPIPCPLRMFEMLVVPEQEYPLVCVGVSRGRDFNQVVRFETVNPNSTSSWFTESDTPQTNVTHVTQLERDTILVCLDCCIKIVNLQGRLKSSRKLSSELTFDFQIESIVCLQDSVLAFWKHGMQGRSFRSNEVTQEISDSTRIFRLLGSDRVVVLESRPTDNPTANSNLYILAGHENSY

COc1cc(Nc2cnc(C#N)c(O[C@H](C)CN(C)C)n2)ncc1-c1cnn(C)c1  remaining activity (enzyme activity, inhibitor, radiometric; 1 µM): 45%
CCCCN(CCCC)C(=O)CN1C[C@H](c2cc(OC)c3c(c2)OCO3)[C@@H](C(=O)O)[C@@H]1CC(C)(C)CCC  remaining binding (cell-free assay, competition with immobilised ligand; 1 µM): 100%
Cc1sc(C(=O)NC2COC2)cc1-n1cc(NC(=O)Nc2c(F)cccc2Cl)cn1  remaining activity (enzyme activity, inhibitor; 10 µM): 118%
Cc1ccc(C(=O)NCc2ccsc2)cc1C#Cc1cn(C(C)C)c2ncnc(N)c12  activity vs control (enzyme activity, inhibitor; 1 µM): 54%
FC(F)(F)Oc1cccc(-c2cnc3ccc(-c4ccncc4)nn23)c1  activity vs control (enzyme activity, inhibitor, radiometric; 1 µM): 54%
c1ccc(CNc2nc(N3CCOc4ccccc43)nc3c2CCCC3)cc1  inhibition (target engagement in cells, inhibitor, chemoproteomics; 20 mM): 3.3%
Nc1ncnc2occ(-c3ccc(NC(=O)Nc4cc(C(F)(F)F)ccc4F)cc3)c12  remaining signal (cell-free assay, inhibitor; 20 µM): 0.8%
Cc1ccc(C(=O)Nc2ccc(CN3CCN(C)CC3)c(C(F)(F)F)c2)cc1C#Cc1cnc2cccnn12  remaining activity (enzyme activity, inhibitor; 23.5 nM): 89%
CN1CC(Oc2cnc(C#N)cc2-c2ccn3nc(NC(=O)C4CC4)cc3c2)C1  inhibition (enzyme activity, inhibitor; 1 µM): -4%
CC(=O)c1c(NS(C)(=O)=O)c2cc(-c3ccc(Cl)cc3)c(-c3ccc(Cl)cc3Cl)nc2n(C)c1=O  remaining binding (cell-free assay, competition with immobilised ligand; 1 µM): 99%
CCCCNc1ncc2c(-c3ccc(F)cc3)nn(C[C@H]3CC[C@H](N)CC3)c2n1  inhibition (target engagement in cells, inhibitor, chemoproteomics; 20 mM): 44.6%
COc1cc(Cl)c(C(=O)N[C@@H](CN[C@H]2CC[C@@H](N)CC2)Cc2ccc(C#N)cc2)cc1-c1ccc(CN[C@H](C)c2ccc(C)cc2)o1  remaining activity (enzyme activity, inhibitor; 1 µM): 98%
COc1cc(/C=C/C(=O)CC(=O)/C=C/c2ccc(O)c(OC)c2)ccc1O  activity vs control (enzyme activity, inhibitor; 1 µM): 87%
O=C(Nc1cnn(-c2csc(C(=O)NC3COC3)c2)c1)Nc1c(F)cccc1Cl  remaining activity (enzyme activity, inhibitor; 5 µM): 100%
CNC(=O)c1ccc(Nc2ncc(C(F)(F)F)c(NCc3nccnc3N(C)S(C)(=O)=O)n2)cc1  remaining binding (cell-free assay, competition with immobilised ligand; 0.1 µM): 95%
